Assay results: ChEMBL document CHEMBL4196085, “Structure-guided design of potent and permeable inhibitors of MERS coronavirus 3CL protease that utilize a piperidine moiety as a novel design element” (Eur J Med Chem, 2018)
pEC50, pIC50: −log10 of the molar value.

Columns and labels:
[1] = target: Replicase polyprotein 1ab (Middle East respiratory syndrome-related coronavirus (isolate UnitedKingdom/H123990006/2012) (Betacoronavirus England 1) (Humancoronavirus EMC), UniProt K9N7C7); test: Inhibition of Middle East respiratory syndrome-related coronavirus 3CL protease using Dabcyl-KTSAVLQ/SGFRKME-Edans as substrate incubated for 30 mins followed by substrate addition measured after 1 hr by FRET assay
Replicase polyprotein 1ab (Middle East respiratory syndrome-related coronavirus (isolate UnitedKingdom/H123990006/2012) (Betacoronavirus England 1) (Humancoronavirus EMC), UniProt K9N7C7), sequence (K9N7C7 3248-3553 limits assumed): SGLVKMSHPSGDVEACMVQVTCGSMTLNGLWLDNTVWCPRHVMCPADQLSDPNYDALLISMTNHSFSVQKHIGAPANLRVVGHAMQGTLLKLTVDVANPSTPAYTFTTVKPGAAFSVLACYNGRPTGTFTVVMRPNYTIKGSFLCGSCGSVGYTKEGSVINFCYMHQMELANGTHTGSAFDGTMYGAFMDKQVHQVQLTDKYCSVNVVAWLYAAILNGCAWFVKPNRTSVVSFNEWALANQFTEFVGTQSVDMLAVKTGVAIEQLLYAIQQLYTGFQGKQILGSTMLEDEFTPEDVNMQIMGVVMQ
Procedure, shortened: (§1)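 Purified recombinant 3CLpro of FIPV, MERS-CoV or SARS-CoV was preincubated 30 min at 37 °C with serial compound dilutions or DMSO. Buffer: 20 mM HEPES pH 8, 200 mM NaCl, 0.4 mM EDTA, 60% glycerol, 6 mM DTT. Substrate was then added and fluorescence read 1 h later (ex 360/em 460 nm), minus no-protease background. IC50 came from variable-slope fits, at least two determinations.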

[2] = target: Replicase polyprotein 1ab (Feline coronavirus (strain FIPV WSU-79/1146) (FCoV), UniProt Q98VG9); test: Inhibition of Feline infectious peritonitis virus 3CL protease using Dabcyl-KTSAVLQ/SGFRKME-Edans as substrate incubated for 30 mins followed by substrate addition measured after 1 hr by FRET assay; procedure, shortened: as §1
Replicase polyprotein 1ab (Feline coronavirus (strain FIPV WSU-79/1146) (FCoV), UniProt Q98VG9), sequence (Q98VG9 2904-3205 limits assumed): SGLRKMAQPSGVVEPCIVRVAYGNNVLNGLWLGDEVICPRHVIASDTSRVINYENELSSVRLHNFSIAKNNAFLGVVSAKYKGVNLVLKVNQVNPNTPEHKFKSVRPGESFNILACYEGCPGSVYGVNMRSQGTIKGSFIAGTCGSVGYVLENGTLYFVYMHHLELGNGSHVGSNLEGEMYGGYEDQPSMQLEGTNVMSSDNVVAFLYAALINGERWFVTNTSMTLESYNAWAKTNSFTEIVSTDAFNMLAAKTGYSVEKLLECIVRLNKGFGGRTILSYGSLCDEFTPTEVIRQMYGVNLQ

[3] = target: Replicase polyprotein 1ab (Severe acute respiratory syndrome-related coronavirus, UniProt P0C6X7); test: Inhibition of SARS coronavirus 3CL protease using Dabcyl-KTSAVLQ/SGFRKME-Edans as substrate incubated for 30 mins followed by substrate addition measured after 1 hr by FRET assay; procedure, shortened: as §1
[4] = Cytotoxicity against mouse CCL-9.1 assessed as reduction in cell viability after 72 hrs by CytoTox 96 nonradioactive cytotoxicity assay; conditions: CCL-9.1 cells
Procedure, shortened: (§2)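 Confluent Vero81, CRFK or CCL9.1 cells were exposed to compound at 1–100 μM for 72 h. Cytotoxicity was read with the CytoTox 96 nonradioactive kit. CC50 was taken as the dose giving 50% cell death, averaged over at least two determinations.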

[5] = Cytotoxicity against African green monkey Vero81 cells assessed as reduction in cell viability after 72 hrs by CytoTox 96 nonradioactive cytotoxicity assay; type: cell-based; conditions: chlorocebus sabaeus; procedure, shortened: as §2
[6] = system: Middle East respiratory syndrome-related coronavirus; test: Antiviral activity against Middle East respiratory syndrome-related coronavirus infected in African green monkey Vero81 cells assessed as reduction in viral titer after 48 hrs; type: functional, organism-based
[7] = Selectivity index, ratio of CC50 for African green monkey Vero81 cells to IC50 for Middle East respiratory syndrome-related coronavirus; type: toxicity; conditions: read-out: Ratio CC50/IC50
[8] = Cytotoxicity against cat CRFK cells assessed as reduction in cell viability after 72 hrs by CytoTox 96 nonradioactive cytotoxicity assay; type: cell-based, Felis catus; procedure, shortened: as §2
[9] = system: Feline infectious peritonitis virus; test: Antiviral activity against Feline infectious peritonitis virus infected in […] cells assessed as reduction in viral titer after 48 hrs; type: functional, organism-based; conditions: Alphacoronavirus 1, 48 h

Compound | pIC50 [1] | pIC50 [2] | pIC50 [3] | CC50 at 72 h [4] [µM] | CC50 at 72 h [5] [µM] | pEC50 [6] | selectivity ratio [7] | CC50 at 72 h [8] [µM] | pEC50 [9]
CC(C)C[C@H](NC(=O)OC1(Cc2ccccc2)CCN(S(C)(=O)=O)CC1)C(=O)N[C@H](C=O)C[C@@H]1CCNC1=O | 6.15 | 6.10 | 5.41 |  |  |  |  |  | 
CC(C)C[C@H](NC(=O)OC1CCN(C(=O)OC(C)(C)C)CC1)C(=O)N[C@@H](C[C@@H]1CCNC1=O)C(O)S(=O)(=O)O (some centres not stated) | 6.40 | 5.62 | 5.29 | > 100 | > 100 | 6.30 | > 250 | > 100 | 5.82
CCC1(OC(=O)N[C@@H](CC(C)C)C(=O)N[C@H](C=O)C[C@@H]2CCNC2=O)CCN(C(=O)OC(C)(C)C)CC1 | 5.21 | 5.26 | 5.26 |  |  |  |  |  | 
CC(C)C[C@H](NC(=O)OC1(Cc2ccccc2)CCN(S(C)(=O)=O)CC1)C(=O)N[C@@H](C[C@@H]1CCNC1=O)C(O)S(=O)(=O)O (some centres not stated) | 6.05 | 5.96 | 5.37 |  |  |  |  |  | 
CC(C)C[C@H](NC(=O)OC1CCN(C(=O)OC(C)(C)C)CC1)C(=O)N[C@H](C=O)C[C@@H]1CCNC1=O | 6.22 | 6.10 | 5.68 |  |  |  |  |  | 
CC(C)C[C@H](NC(=O)OC1(Cc2ccccc2)CCN(C(=O)OC(C)(C)C)CC1)C(=O)N[C@H](C=O)C[C@@H]1CCNC1=O | 6.10 | 5.80 | 5.28 |  |  |  |  |  | 
CC(C)C[C@H](NC(=O)OC1(Cc2ccccc2)CCN(C(=O)OC(C)(C)C)CC1)C(=O)N[C@@H](C[C@@H]1CCNC1=O)C(O)S(=O)(=O)O (some centres not stated) | 6.15 | 5.68 | 5.20 | > 100 | > 100 | 6.10 |  | > 100 | 7.00
CCOC(=O)N1CCC(OC(=O)N[C@@H](CC(C)C)C(=O)N[C@H](C=O)C[C@@H]2CCNC2=O)CC1 | 6.22 | 5.89 | 5.49 |  |  |  |  |  | 
CCC1(OC(=O)N[C@@H](CC(C)C)C(=O)N[C@@H](C[C@@H]2CCNC2=O)C(O)S(=O)(=O)O)CCN(C(=O)OC(C)(C)C)CC1 (some centres not stated) | 5.12 | 5.17 | 5.39 |  |  |  |  |  | 
CC(C)C[C@H](NC(=O)OC1CCN(S(C)(=O)=O)CC1)C(=O)N[C@H](C=O)C[C@@H]1CCNC1=O | 6.15 | 5.46 | 4.54 |  |  |  |  |  | 
CCOC(=O)N1CCC(OC(=O)N[C@@H](CC(C)C)C(=O)N[C@@H](C[C@@H]2CCNC2=O)C(O)S(=O)(=O)O)CC1 (some centres not stated) | 6.30 | 5.96 | 5.06 |  |  |  |  |  | 
CC(C)C[C@H](NC(=O)OC1CCN(S(C)(=O)=O)CC1)C(=O)N[C@@H](C[C@@H]1CCNC1=O)C(O)S(=O)(=O)O (some centres not stated) | 6.22 | 5.64 | 4.38 |  |  |  |  |  | 
